Measured values reported in ChEMBL document CHEMBL1138466, “Isaindigotone derivatives: a new class of highly selective ligands for telomeric G-quadruplex DNA” (J Med Chem, 2009).
Calls of active or inactive are those of the source. The rule behind the calls is not given here.

Experiments:
[1] = Inhibition of human telomerase in human MCF7 cell free extract by TRAP-LIG assay
Summary of the method: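 TRAP-LIG: MCF-7 protein extract (500 ng) extends TS primer in TRAP buffer (pH 8.3, 68 mM KCl) with 125 µM dNTPs and ligand, 20 min at 30 °C. Product purified to remove ligand, then PCR-amplified with ACX primer for 35 cycles. Products resolved on 16% PAGE with silver staining; IC50 computed from band optical density.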

[2] = tested on: Nucleic Acid; experiment: Binding affinity to F10T hairpin duplex DNA assessed as change in melting temperature at 1 uM by FRET assay; format: nucleic-acid assay
Summary of the method: (§1)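 FRET melting of dual-labelled probes (FAM/TAMRA): G-quadruplex F21T or hairpin duplex F10T, 0.2 µM, in 10 mM Tris-HCl pH 7.2 with 60 mM KCl, ligand 1 µM. Emission read at 530 nm (excitation 470 nm) every 1 °C from 37 to 99 °C, with a 30 s hold before each reading. ΔTm is taken relative to the annealed probe without ligand.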

[3] = tested on: Nucleic Acid; experiment: Binding affinity to oligonucleotide HTG21 by florescence titration assay in presence of K+ solution; format: nucleic-acid assay
Summary of the method: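 Fluorescence titration at 25 °C in 10 mM Tris-HCl pH 7.2 with 100 mM KCl. HTG21 DNA added to ligand up to 0–2 µM final, with at least 10 min equilibration after each addition. Excitation at 343 or 353 nm depending on ligand. Binding constant Kb derived from the titration.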

[4] = tested on: Nucleic Acid; experiment: Binding affinity to F21T human telomeric DNA assessed as change in melting temperature at 1 uM by FRET assay; format: nucleic-acid assay; summary of the method: as §1
[5] = tested on: HL-60; experiment: Induction of telomere shortening in human HL60 cells assessed as telomere length at 0.9 uM by telomeric restriction fragment assay; format: functional, cell-based
Summary of the method: (§2)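 TRF length: HL60 or CA46 cells treated for 16 days with 0.9 or 1.8 µM ligand or 0.1% DMSO. Genomic DNA digested with HinfI/RsaI, run on 0.8% agarose, transferred to nylon membrane and baked at 120 °C for 20 min. Telomeric smears detected by Southern analysis.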

[6] = tested on: HL-60; experiment: Cytotoxicity against human HL60 cells at 4.5 uM after 12 days; format: functional, cell-based
[7] = tested on: CA46; experiment: Cytotoxicity against human CA46 cells assessed as decrease in population doubling at 0.9 uM after 12 days; format: functional, cell-based
[8] = tested on: CA46; experiment: Induction of senescence in human CA46 cells assessed as beta galactosidase activity at 0.9 uM for 16 days; format: functional, cell-based
Summary of the method: (§3)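 SA-β-Gal staining: HL60 or CA46 cells treated continuously with 0.9 µM ligand or 0.1% DMSO for 16 days. Fixed in 2% formaldehyde/0.2% glutaraldehyde for 15 min, stained overnight at 37 °C with 1 mg/mL X-gal, then examined by light microscopy (×400). Repeated twice.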

[9] = tested on: Nucleic Acid; experiment: Binding affinity to HTG21 DNA assessed as induction of guanine-rich DNA to G-quadruplex structure formation; format: nucleic-acid assay
Summary of the method: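 CD titration: HTG21 5 µM in 10 mM Tris-HCl pH 7.2, without or with 100 mM KCl. Annealed at 90 °C for 5 min, cooled slowly, held at 4 °C overnight. Ligand added at 0–5 mol equiv at 25 °C with at least 13 min equilibration per addition. Spectra recorded 230–450 nm in a 4 mm quartz cuvette.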

[10] = tested on: HL-60; experiment: Cytotoxicity against human HL60 cells at 4.5 uM after 8 days; format: functional, cell-based
[11] = tested on: HL-60; experiment: Cytotoxicity against human HL60 cells after 2 days by MTT assay; format: functional, cell-based; details: HL-60, 48 h
Summary of the method: (§4)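 MTT viability: HL60 or CA46 cells seeded at 1.0 × 10³ per well and exposed to a ligand concentration series for 48 h at 37 °C, 5% CO₂. MTT added for 4 h, then DMSO; absorbance read at 570 nm. Each dose tested in triplicate; IC50 taken from mean OD versus concentration curves.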

[12] = tested on: CA46; experiment: Induction of telomere shortening in human CA46 cells assessed as telomere length at 1.8 uM by telomeric restriction fragment assay; format: functional; summary of the method: as §2
[13] = tested on: HL-60; experiment: Cytotoxicity against human HL60 cells assessed as decrease in population doubling at 1.8 uM after 12 days; format: functional, cell-based
[14] = tested on: CA46; experiment: Cytotoxicity against human CA46 cells after 2 days by MTT assay; format: functional, cell-based; details: CA46, 48 h; summary of the method: as §4
[15] = tested on: HL-60; experiment: Induction of senescence in human HL60 cells assessed as beta galactosidase activity at 0.9 uM for 16 days; format: functional, cell-based; summary of the method: as §3
[16] = tested on: HL-60; experiment: Cytotoxicity against human HL60 cells assessed as decrease in population doubling at 0.9 uM after 12 days; format: functional, cell-based
[17] = tested on: HL-60; experiment: Induction of telomere shortening in human HL60 cells assessed as telomere length at 1.8 uM by telomeric restriction fragment assay; format: functional; summary of the method: as §2

## O=C(CCN1CCCC1)Nc1ccc(/C=C2\CCn3c2nc2ccc(NC(=O)CCN4CCCC4)cc2c3=O)cc1
[1]
  IC50: 9 µM
[2]
  ΔTm: 0.4 °C
[3]
  Kb: 7.2 10^6 M-1
[4]
  ΔTm: 17.6 °C

## O=C(CCN1CCCCC1)Nc1ccc(/C=C2\CCn3c2nc2cc(NC(=O)CCN4CCCCC4)ccc2c3=O)cc1
[1]
  IC50: 9.3 µM
[2]
  ΔTm: 0 °C
[3]
  Kb: 9.8 10^6 M-1
[4]
  ΔTm: 22 °C

## O=C(CCN1CCCCC1)Nc1ccc(/C=C2\CCn3c2nc2ccc(NC(=O)CCN4CCCCC4)cc2c3=O)cc1
[1]
  IC50: 15.2 µM
[2]
  ΔTm: 0.1 °C
[3]
  Kb: 8.1 10^6 M-1
[4]
  ΔTm: 17.6 °C

## O=C(CCN1CCCC1)Nc1ccc(/C=C2\CCn3c2nc2cc(NC(=O)CCN4CCCC4)ccc2c3=O)cc1
[5]
  Activity: Active
[6]
  Activity: Active
[7]
  Activity: Active
[8]
  Activity: Active
[9]
  Activity: Active
[10]
  Activity: Active
[1]
  IC50: 7.8 µM
[11]
  IC50: 33 µM
[12]
  Activity: 2.3 kilobase
[13]
  Activity: Active
[2]
  ΔTm: 0.1 °C
[3]
  Kb: 10.1 10^6 M-1
[14]
  IC50: 29 µM
[15]
  Activity: Active
[4]
  ΔTm: 21.9 °C
[16]
  Activity: Active
[17]
  Activity: 1.1 kilobase

## CN(C)CCCNc1c2ccccc2nc2c1[nH]c1ccccc12
[2]
  ΔTm: 5.7 °C
[4]
  ΔTm: 10.4 °C
